Shown are actives, neighbours in structure and some others; about 1.5% of the full set was active somewhere.
aDG glyco act – increases alpha dystroglycan glycosylation; Pro5-aDG cells, alpha-DG glycosylation AlphaScreen (IIH6); 0% Pro5, 100% B10-LARGE cell signal; AID 624168; 360,000 tested, 0.22% active; activation, % at 10 µM;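 active = activation of at least 8% versus controls, or a plate z-score of at least 8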;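 also: Pro5 are CHO cells carrying HIG-tagged alpha-DG that lacks glycosylation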
HNF4A DNA FP – change in binding of human HNF4 alpha to DNA; P41235; HNF4a-FITC DNA binding, fluorescence polarization, 1 h; activity change, % at 10 µM; 360,000 tested, 0.3% active; in the data active = activity change above about 30%, passing the limit was not always enough
NR1D1 modulator – Rev-erb alpha (human) modulation; activity, % at 10 µM; Rev-erbα–FITC-DNA binding, fluorescence polarization, 90 min; AID 1259318; 370,000 tested, 0.79% active;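 active = activity above about 14%, limit read from the data; passing the limit was not always enough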;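 also: 0% = DMSO wells with 35 nM protein and 100% = DMSO wells with 750 nM protein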
CSN inh – CSN deneddylation inhibition. inhibition, % at 12.5 µM. Q92905. 360,000 tested, 0.38% active. Purified CSN, SCF-Nedd8-OG deneddylation, fluorescence polarization;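 active = pattern-corrected inhibition above about 35%, with an unprinted fluorescence ratio check between 0.5 and 1.5, limit read from the data, passing the limit was not always enough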;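 also: 0% = enzyme with substrate and 100% = substrate without enzyme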
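assay system = purified human Csn5 enzyme expressed in HEK293T cells | amount = 0.24 nM enzyme | buffer or medium = Tris/NaCl/DTT buffer, pH 7.5 | reagent = 10 nM SCFSkp2-Nedd8OG | compound = one concentration, 12.5 µM, 0.25% DMSO | times = 90 min reaction at room temperature | signal = FP | read-out basis = % inhibition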
CSN deneddyl val – validation of inhibitors of human CSN-mediated cullin deneddylation. shares compounds with CSN inh. Csn5 deneddylation of SCF-Nedd8OG, fluorescence polarization, 90 min. inhibition, % at 16.6 µM. 540 tested, 62% active; in the data active = inhibition above about 50%;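 also: 0% = DMSO with enzyme and 100% = no enzyme wells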
MMP-2 counter – blocks human MMP-2 in a CSN deneddylation counter-screen; inhibition, % at 16.6 µM; shares compounds with CSN inh; recombinant MMP-2, FRET substrate fluorescence, 60 min; 540 tested, 33% active;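 active = corrected plate-normalized z-score of 5 or more, or -5 or less, or inhibition of 15% or more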;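 also: plate controls were DMSO wells with enzyme for no effect and buffer wells lacking MMP-2 for full effect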
Thrombin cntr – thrombin (bovine) inhibition, counter-screen for CSN hits. shares compounds with CSN inh. 540 tested, 49% active. inhibition, % at 16.6 µM. bovine thrombin cleavage of Ub4-pepOG, fluorescence polarization;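 active = inhibition at or above a set limit, with a fluorescence interference ratio between 0.5 and a set maximum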
Target sequence (P00735 whole entry, looked up): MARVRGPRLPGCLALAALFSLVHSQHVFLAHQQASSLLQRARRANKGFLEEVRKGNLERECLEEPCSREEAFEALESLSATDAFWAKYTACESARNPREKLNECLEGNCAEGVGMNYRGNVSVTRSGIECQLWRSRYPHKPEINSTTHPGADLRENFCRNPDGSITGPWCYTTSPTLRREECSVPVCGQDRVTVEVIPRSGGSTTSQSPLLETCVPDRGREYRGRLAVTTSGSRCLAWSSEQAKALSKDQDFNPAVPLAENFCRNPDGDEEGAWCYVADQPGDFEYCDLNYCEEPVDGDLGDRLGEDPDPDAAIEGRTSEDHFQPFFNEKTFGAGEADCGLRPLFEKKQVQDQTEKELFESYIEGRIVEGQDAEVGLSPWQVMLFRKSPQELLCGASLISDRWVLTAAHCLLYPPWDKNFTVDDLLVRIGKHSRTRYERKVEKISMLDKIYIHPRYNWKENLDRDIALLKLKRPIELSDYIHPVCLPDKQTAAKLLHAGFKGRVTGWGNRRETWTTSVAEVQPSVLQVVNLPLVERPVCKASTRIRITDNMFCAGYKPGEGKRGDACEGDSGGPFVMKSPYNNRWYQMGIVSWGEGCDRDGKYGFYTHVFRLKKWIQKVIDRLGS
HNF4a DNA conf – change in binding of human HNF4 alpha to DNA, retest | HNF4A-FITC DNA binding, fluorescence polarization, 1 h | AID 1224897 | shares compounds with HNF4A DNA FP | 210 tested, 99% active | activity change, % at 12.5 µM; call rule not given here
* marks the source's active call; other numbers are inactive results; nt = not tested or not shown.

SMILES	aDG glyco act	HNF4A DNA FP	NR1D1 modulator	CSN inh	CSN deneddyl val	MMP-2 counter	Thrombin cntr	others
Cc1cccc(N2C(=O)NC(=O)/C(=C\C=C\c3ccco3)C2=O)c1	-0.1	4.9	2.8	50.5*	83.6*	8.0	9.1
CCOC(=O)c1c(NS(=O)(=O)c2ccccc2)n(CCCOC)c2nc3ccccc3nc12	1.5	0.8	-4.4	48.5*	95.2*	-2.7	-0.8
C=C1C(=O)OC2CC(C)C3C=CC(=O)C3(C)C(O)C12 (configuration not stated)	-0.3	-0.1	nt	7.4	nt	nt	nt
CCN(CC)Cc1nccn1-c1ccc([N+](=O)[O-])cc1C(=O)c1ccccc1Cl	nt	nt	4.5	nt	nt	nt	nt
CCN(CC)CCOC(=O)c1ccc(N=Cc2c(O)[nH]c(=O)[nH]c2=O)cc1	0.2	60.5*	3.4	48.0*	nt	nt	nt	HNF4a DNA conf=99.0*
Cc1ccsc1/C=C1\C(=O)NC(=S)N(C)C1=O	0.3	-2.5	1.2	0.6	nt	nt	nt
CN1C(=O)/C(=C/C=C/c2ccco2)C(=O)NC1=S	0.6	4.1	-10.3	65.2*	29.2	19.8*	50.1*
NC(=O)c1ccc(N=Cc2c(O)n(Cc3ccco3)c(=O)[nH]c2=O)cc1	-0.2	-25.9	-26.3	45.1*	38.7	54.7*	1.4
O=C1OC(c2ccc(O)c(S(=O)(=O)O)c2)(c2ccc(O)c(S(=O)(=O)O)c2)c2c(Br)c(Br)c(Br)c(Br)c21	nt	nt	-5.0	nt	nt	nt	nt
Cc1ccc(N2C(=O)NC(=O)/C(=C\C=C\c3ccco3)C2=O)cc1C	0.0	1.2	-0.3	68.9*	68.1*	5.9	12.2
S=C(SSC(=S)N1CCCCC1)N1CCCCC1	nt	nt	1.7	nt	nt	nt	nt
CCOC(=O)/C=C(C)/C=C/CC(C)CCCC(C)C (configuration not stated)	nt	nt	-1.7	nt	nt	nt	nt
N#Cc1c(/N=C/c2c(O)n(Cc3ccco3)c(=O)[nH]c2=O)sc2c1CCCC2	-0.2	-3.0	0.5	42.9*	73.4*	10.0	-2.0
CC(C)(C)c1ccc(O)cc1	nt	nt	-1.6	nt	nt	nt	nt
CC(C)(C)NCC(O)c1cc(Cl)c(N)c(C(F)(F)F)c1 (configuration not stated)	nt	nt	0.1	nt	nt	nt	nt
C=C1C(=O)O[C@@H]2C[C@@H](C)[C@@H]3C=CC(=O)[C@@]3(C)[C@@H](OC(=O)CC(=O)O[C@H]3[C@@H]4C(=C)C(=O)O[C@@H]4C[C@@H](C)[C@@H]4C=CC(=O)[C@]43C)[C@H]12	-0.4	-25.5	-12.3	56.7*	nt	0.9	21.2*
CCN(CC)c1ccc(N=Cc2c(O)n(Cc3ccco3)c(=O)[nH]c2=O)cc1	0.0	101.6	-1.0	62.0*	nt	-14.2	25.1*
Oc1ccccc1-c1ccccc1	nt	nt	-2.8	nt	nt	nt	nt
CCCCC(=O)N/N=C/c1c(O)n(CCc2ccccc2)c(=O)[nH]c1=O	-0.3	1.7	-6.6	1.7	nt	nt	nt
FC(F)OC(F)(F)C(F)Cl (configuration not stated)	nt	nt	-1.5	nt	nt	nt	nt
O=C1NC(=O)N(Cc2ccco2)C(=O)/C1=C/C=C/c1ccco1	0.0	-30.8	-22.0	45.8*	47.6	26.1*	20.0*
CC(C)(C)c1ccc(O)c(N=Cc2c(O)ccc3ccccc23)c1	1.7	76.0	9.7	56.5*	66.6*	-18.9	60.8*
CCn1nc(-c2ccccc2)nc2c(=O)n(C)c(=O)nc1-2	-0.3	1.6	nt	2.1	nt	nt	nt
CN1C(=O)/C(=C/c2ccc(Cl)s2)C(=O)NC1=S	0.0	3.3	-3.2	9.9	nt	nt	nt
Cc1nnc2n1-c1sc(CCC(=O)N3CCOCC3)cc1C(c1ccccc1Cl)=NC2	nt	nt	-3.3	nt	nt	nt	nt
SMILES	aDG glyco act	HNF4A DNA FP	NR1D1 modulator	CSN inh	CSN deneddyl val	MMP-2 counter	Thrombin cntr	others
O=C1NC(=O)N(c2ccc3c(c2)OCO3)C(=O)/C1=C/c1ccc(N2CCCC2)o1	0.1	143.0	6.8	41.9*	123.9*	-14.1	83.0*
Cc1nc2c(=O)n(C)c(=O)nc-2n(C)n1	-0.3	78.0*	-25.5	62.6*	12.2	10.4	-40.8
Cn1cc(C2=C(c3cn(C4CCN(Cc5ccccn5)CC4)c4ccccc34)C(=O)NC2=O)c2ccccc21	nt	nt	2.9	nt	nt	nt	nt
CCN1C(=O)C(=Cc2ccc(N3CCOCC3)o2)C(=O)N(CC)C1=S	0.0	48.0*	9.8	105.9*	62.4*	-23.6	69.3*
CN(C)c1ccc(/C=C/C=C2/C(=O)NC(=O)N(c3ccccc3)C2=O)cc1	-0.2	10.8	-3.7	38.4*	72.0*	-12.9	11.8
C=CCN1C(=O)NC(=O)/C(=C/C=C/c2ccccc2)C1=O	-0.1	20.0	-4.9	2.8	nt	nt	nt
CCCCCn1c(NC(=O)c2ccco2)c(C(=O)OCC)c2nc3ccccc3nc21	4.3	9.9	nt	30.4	nt	nt	nt
Cc1ccc(N2C(=O)NC(=O)/C(=C\C=C\c3ccco3)C2=O)cc1	0.0	9.0	-6.8	33.9	nt	nt	nt
CCC1(C)CC(=O)NC(=O)C1	nt	nt	3.2	nt	nt	nt	nt
O=C1C(=O)c2cccc3cccc1c23	0.3	0.7	-4.0	-3.6	nt	nt	nt
O=c1[nH]c(=O)n(Cc2ccco2)c(O)c1/C=N/N1CCCCCC1	-0.1	-0.1	2.6	6.2	nt	nt	nt
O=C1NC(=O)N(Cc2ccccc2)C(=O)/C1=C\C=C\c1ccco1	-0.2	18.0	-6.9	80.6*	60.5*	2.4	27.2*
CCCCn1c(O)c(/C=C/C=Nc2ccccc2)c(=O)[nH]c1=O	0.1	55.1*	0.3	46.7*	49.5	-11.2	37.0*
C=CCN1C(=O)/C(=C/c2ccc(Br)s2)C(=O)NC1=S	0.0	-5.6	-7.3	37.3*	81.0*	12.5	3.1
CN(C)CCCN=Cc1c(O)n(CCc2ccccc2)c(=O)[nH]c1=O	0.1	43.0*	-3.2	28.3	nt	nt	nt	HNF4a DNA conf=60.4*
Cc1ccc(/C=C2\C(=O)NC(=S)N(c3cccc(F)c3)C2=O)o1	0.1	20.8	-5.0	44.7*	64.8*	35.0*	54.4*
CC1(C)OC(c2ccccc2)=C/C(=C/C=C2C(=O)NC(=O)NC2=O)O1	-0.2	184.2	7.5	96.0*	195.4*	-3.9	-7.7
C=CCC1(C(C)CCC)C(=O)N=C(S)NC1=O (configuration not stated)	nt	nt	6.5	nt	nt	nt	nt
Cc1cc(C=C2C(=O)N(C)C(=S)N(C)C2=O)c(C)n1C1CCCCC1	0.6	20.3	2.2	49.1*	112.5*	1.4	2.7
O=C1C(=O)c2ccccc2-c2ccccc21	-0.2	3.0	-5.9	58.6*	0.2	-1.6	-38.7
O=C1NC(=O)N(c2ccccc2)C(=O)/C1=C/C=C/c1ccco1	0.0	-1.1	-4.0	41.9*	58.0*	16.4*	13.6
